Reference: ChEMBL document CHEMBL1122082, “Alkaline phosphatase inhibition by a series of pyrido[2,1-b]quinazolines: A possible relationship with cromolyn-like antiallergy activity” (J Med Chem, 1982)
Active and inactive are the calls of the source. No cut-off for these calls is given here.

What was measured:
Rattus norvegicus [1] = assay: Percent inhibition of rat passive cutaneous anaphylaxis model after intravenous administration of the 0.5 mg/kg; format: functional
Procedure, shortened: (§1)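 Antiserum dilutions were injected intradermally on the back. 48 h later rats got an i.v. challenge of 1 mg ovalbumin with 0.25% Evans blue in 1 mL saline, with compound dissolved in it, using slight-excess NaHCO3 if needed.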

Rattus norvegicus [2] = assay: Percent inhibition of rat passive cutaneous anaphylaxis model after intravenous administration of the 0.5 mg/kg; IA is Inactive; format: functional, organism-based; parameters: dose 0.5 mg/kg; conditions: at 0.5 mg/kg; procedure, shortened: as §1
Rattus norvegicus [3] = species on record: Rattus norvegicus; assay: Dose required for 50% inhibition of rat passive cutaneous anaphylaxis model; format: functional; procedure, shortened: as §1

`Cc1ccc2nc3ccc(-c4nn[nH]n4)cn3c(=O)c2c1` showed an inhibition in vivo at 0.5 mg/kg (Rattus norvegicus [1]) of 100%.
`O=C(O)C1=CN2CC3=C(CCCC3)N=C2C=C1` was tested, and the inhibition (Rattus norvegicus [2]) was “inactive”.
`Cc1ccc2nc3ccc(C(=O)O)cn3c(=O)c2c1` gave an ED50 (Rattus norvegicus [3]) of 0.05 mg/kg.
`COc1ccc2c(=O)n3cc(-c4nn[nH]n4)ccc3nc2c1` showed an ED50 (Rattus norvegicus [3]) of 0.5 mg/kg.
Work on `O=c1c2ccccc2nc2ccc(-c3nn[nH]n3)cn12` yielded an inhibition in vivo at 0.5 mg/kg (Rattus norvegicus [1]) of 68%.
In the case of `O=C(O)c1ccc2nc3cc4ccccc4cc3c(=O)n2c1`, the ED50 (Rattus norvegicus [3]) is reported as 0.1 mg/kg.
In the case of `COc1ccc2nc3ccc(C(=O)O)cn3c(=O)c2c1`, the ED50 (Rattus norvegicus [3]) is reported as 0.05 mg/kg.
For `COc1cc2nc3ccc(-c4nn[nH]n4)cn3c(=O)c2cc1OC`, the inhibition in vivo at 0.5 mg/kg (Rattus norvegicus [1]) was 100%.
With `O=C(O)c1cccn2c(=O)c3ccccc3nc12` the inhibition (Rattus norvegicus [2]) was “inactive”.
In the case of `O=C(O)c1ccc2nc3ccccc3c(=O)n2c1`, the ED50 (Rattus norvegicus [3]) is reported as 0.5 mg/kg.
`O=c1c2cc3ccccc3cc2nc2ccc(-c3nn[nH]n3)cn12` was tested, and the inhibition in vivo at 0.5 mg/kg (Rattus norvegicus [1]) was 100%.
With `O=C(O)c1ccc2nccc(=O)n2c1` the inhibition (Rattus norvegicus [2]) was “inactive”.
Work on `COc1cc2nc3ccc(C(=O)O)cn3c(=O)c2cc1OC` yielded an ED50 (Rattus norvegicus [3]) of 0.05 mg/kg.
For `O=C(O)c1cccn2c(=O)c3cc4ccccc4cc3nc12`, the inhibition (Rattus norvegicus [2]) was “inactive”.
In the case of `O=C(O)c1ccc2nc3ccc(O)cc3c(=O)n2c1`, the ED50 (Rattus norvegicus [3]) is reported as 0.05 mg/kg.
For `O=C(O)c1ccn2c(=O)c3ccccc3nc2c1`, the inhibition in vivo at 0.5 mg/kg (Rattus norvegicus [1]) was 26%.
With `COc1ccc2nc3ccc(-c4nn[nH]n4)cn3c(=O)c2c1` the ED50 (Rattus norvegicus [3]) was 0.03 mg/kg.
